The values that follow come from ChEMBL document CHEMBL1275277, “Synthesis of bioactive polyheterocyclic ring systems as 5α-reductase inhibitors” (Eur J Med Chem, 2010).

Series [1] concerns Rattus norvegicus. Briefly: Inhibition of 5-alpha-reductase activity in sc dosed Sprague-Dawley rat assessed as effect on serum steroid level administered on postnatal third day measured after 7 weeks of age by radioimmunoassay. The class given is functional. An outline of the steps:
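Male Sprague–Dawley rats, 12 per group, given compound sc in 5% Tween 80 in water from postnatal day 3 until 7 weeks of age. Vehicle-treated negative control; anastrozole as positive control. Serum testosterone and DHT measured by RIA after ether extraction, using specific antisera and tritiated tracer, 24 h at 4 °C. Levels read from a standard curve and compared with vehicle controls to give ED50.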

The subject of series [2] is Rattus norvegicus. Briefly: Acute toxicity in sc dosed albino rat. The class given is organism-based. The note with it: in vivo. Summed up:
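Male albino rats were injected with increasing doses of each agent. LD50 and LD90, the doses killing 50% and 90% of the animals, were calculated by a published method.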

The subject of series [3] is Rattus norvegicus. Briefly: Inhibition of 5-alpha-reductase activity in sc dosed Sprague-Dawley rat assessed as effect on serum steroid level administered on postnatal third day measured after 7 weeks of age by radioimmunoassay relative to anastrozole. The class given is functional.

SMILES strings stand for the structures.

For `CCOC(=O)C1=NN(c2ccc(C)cc2)C2=NC3=C(CN(CC)C/C3=C\c3ccc(C)cc3)C(c3ccc(C)cc3)N12` (configuration not stated), the ED50 in the series with Rattus norvegicus [1] stood at 1 µg/kg. In the series on Rattus norvegicus [2], this molecule gave an LD50 of 224.33 µg/kg and an LD90 of 514.33 µg/kg. In addition, the “fold change (FC)” value with Rattus norvegicus [3] was determined as 1.09.

As for `CCN1CC2=C(N=C3N(c4ccc(C)cc4)N=C(C(=O)Nc4ccccc4)N3C2c2ccc(C)cc2)/C(=C/c2ccc(C)cc2)C1` (configuration not stated), the ED50 in the series with Rattus norvegicus [1] is 0.925 µg/kg. In the series on Rattus norvegicus [2], this molecule displayed an LD50 of 236.28 µg/kg and an LD90 of 417.34 µg/kg. The “fold change (FC)” value in the series on Rattus norvegicus [3] came out at 1.178.

Turning to `CCN1CC2=C(N=C3N(c4ccccc4)N=C(C(=O)Nc4ccccc4)N3C2c2ccc(C)cc2)/C(=C/c2ccc(C)cc2)C1` (configuration not stated), in the series on Rattus norvegicus [1], the ED50 stood at 0.432 µg/kg. In the series with Rattus norvegicus [2], this molecule had an LD50 of 6534.45 µg/kg and an LD90 of 1950.12 µg/kg. Further, the “fold change (FC)” value in the series on Rattus norvegicus [3] was found to be 2.523.

As for `CCN1CC2=C(N=C3N(c4ccc(Cl)cc4)N=C(C(C)=O)N3C2c2ccc(C)cc2)/C(=C/c2ccc(C)cc2)C1` (configuration not stated), the ED50 in the series with Rattus norvegicus [1] is 0.856 µg/kg. For the same molecule, in the series on Rattus norvegicus [2], the LD50 is 312.34 µg/kg and the LD90 worked out at 735.34 µg/kg. Besides, the “fold change (FC)” value in the series with Rattus norvegicus [3] is recorded as 1.273.

Consider `CCN1CC2=C(NC(=S)NC2c2ccc(C)cc2)/C(=C/c2ccc(C)cc2)C1` (configuration not stated), for which the ED50 in the series with Rattus norvegicus [1] is 1.88 µg/kg. Further, in the series on Rattus norvegicus [2], the LD50 stood at 222.23 µg/kg and the LD90 was found to be 434.76 µg/kg. Further, the “fold change (FC)” value in the series with Rattus norvegicus [3] is listed as 0.5798.

In the case of `CCN1CC2=C(N=C3N(c4ccccc4)N=C(C(C)=O)N3C2c2ccc(C)cc2)/C(=C/c2ccc(C)cc2)C1` (configuration not stated), the ED50 with Rattus norvegicus [1] came out at 0.911 µg/kg. In the series on Rattus norvegicus [2], this molecule registered an LD50 of 257.23 µg/kg and an LD90 of 419.23 µg/kg. The “fold change (FC)” value in the series with Rattus norvegicus [3] is given as 1.196.

Turning to `CCN1C/C(=C\c2ccc(C)cc2)c2nc3[nH]c(=S)[nH]c(=O)c3c(-c3ccc(C)cc3)c2C1`, in the series with Rattus norvegicus [1], the ED50 was determined as 0.795 µg/kg. In the series with Rattus norvegicus [2], this molecule registered an LD50 of 447.88 µg/kg and an LD90 of 937.34 µg/kg. In the series on Rattus norvegicus [3], the “fold change (FC)” value was found to be 1.371.

Take `CCN1C/C(=C\c2ccc(C)cc2)c2nc3nc4n(c(=O)c3c(-c3ccc(C)cc3)c2C1)C(=O)CS4`: the ED50 in the series with Rattus norvegicus [1] was 0.766 µg/kg. In the series with Rattus norvegicus [2], this molecule showed an LD50 of 516.56 µg/kg and an LD90 of 1148.5 µg/kg. Besides, the “fold change (FC)” value with Rattus norvegicus [3] came to 1.423.

`CCOC(=O)C1=NN(c2ccc(Cl)cc2)C2=NC3=C(CN(CC)C/C3=C\c3ccc(C)cc3)C(c3ccc(C)cc3)N12` (configuration not stated): the ED50 with Rattus norvegicus [1] worked out at 0.441 µg/kg. Moreover, the “fold change (FC)” value in the series with Rattus norvegicus [3] stood at 2.472.

For the molecule `CC(C)(C#N)c1cc(Cn2cncn2)cc(C(C)(C)C#N)c1` [ANASTROZOLE], the ED50 with Rattus norvegicus [1] is 1.09 µg/kg. Besides, in the series on Rattus norvegicus [2], the LD50 turned out to be 2.415 µg/kg and the LD90 stood at 3.69 µg/kg.
